The source of these data is ChEMBL document CHEMBL1155265, “Design, synthesis and in vitro antibacterial/antifungal evaluation of novel 1-ethyl-6-fluoro-1,4-dihydro-4-oxo-7(1-piperazinyl)quinoline-3-carboxylic acid derivatives” (2009).

Format in all cases: functional
One experiment deals with Xanthomonas axonopodis. The experiment in a line: Antibacterial activity against Xanthomonas axonopodis at 50 mg/L after 24 hrs by agar well diffusion method. The settings on record: read-out: DIZ. In a few lines:
(§1)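 Bacteria plated as 0.8 mL of 24-h-old inoculum mixed into 60 mL sterile molten agar cooled to 45 °C, poured into three dishes. Wells bored with centres at least 24 mm apart. Test sample at 50 mg/L in DMSO added to wells. DMSO served as negative control and agricultural streptomycin sulfate as positive control. Read-out was inhibition zone diameter (mm).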
For orientation: In agar diffusion tests the substance spreads into inoculated agar from a disc or well.

In another experiment the test system is Xanthomonas oryzae. The experiment in a line: Antibacterial activity against Xanthomonas oryzae at 50 mg/L after 24 hrs by agar well diffusion method. The settings on record: read-out: DIZ.
Another experiment deals with Fusarium graminearum. The experiment in a line: Antifungal activity against Gibberella zeae at 200 mg/L by plate growth rate method. The settings on record: read-out: GI. Summed up: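 Plate growth rate method: compound dissolved in DMSO, mixed into sterile PDA at 45 °C to 200 mg/L, plates poured. A 5 mm mycelium agar disc placed centrally; incubated at 28 °C in the dark until the untreated control covered the plate. Colony diameters measured; growth inhibition computed by Abbott's formula. Each compound tested three times.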

The test system of another experiment is Ralstonia solanacearum. The experiment in a line: Antibacterial activity against Ralstonia solanacearum at 50 mg/L after 24 hrs by agar well diffusion method. The note with it: read-out: DIZ.
The subject of another experiment is Erwinia. Description: Antibacterial activity against Erwinia aroideae at 50 mg/L after 24 hrs by agar well diffusion method. The note with it: read-out: DIZ. Summed up: as §1
For the next experiment, the system named is Rhizoctonia solani. Description: Antifungal activity against Rhizoctonia solani at 200 mg/L by plate growth rate method. The note with it: read-out: GI. In a few lines:
(§2)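 Compound dissolved in DMSO and mixed into molten PDA at 45 °C at 200 mg/L, then plates allowed to set. A 5 mm mycelial agar disc was placed at the centre. Plates were incubated at 28 °C in the dark until the untreated control covered the plate. Colony diameters were measured and growth inhibition calculated by Abbott's formula. Each compound was tested three times.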

A further experiment has as its system Cytospora mali. The experiment in a line: Antifungal activity against Valsa mali at 200 mg/L by plate growth rate method. The note with it: read-out: GI. Summed up: as §2
Another experiment concerns Bacillus subtilis. Description: Antibacterial activity against Bacillus subtilis at 50 mg/L after 24 hrs by agar well diffusion method. The note with it: read-out: DIZ. In a few lines:
as §1

As for `CCn1cc(C(=O)O)c(=O)c2cc(F)c(N3CCN(C(=O)/C=C/c4ccco4)CC3)cc21`, the zone of inhibition at 50 µg/mL in the experiment with Xanthomonas axonopodis was determined as 12.9 mm; with Xanthomonas oryzae, 15.3 mm; with Ralstonia solanacearum, 5.72 mm; in the experiment with Erwinia, 14.9 mm; in the experiment on Bacillus subtilis, 19.4 mm. For the same compound, the inhibition of growth at 200 µg/mL worked out at 8% with Fusarium graminearum, 20% in the experiment on Rhizoctonia solani and 7% with Cytospora mali.

As to `CCn1cc(C(=O)O)c(=O)c2cc(F)c(N3CCN(C(=O)c4ccccc4Cl)CC3)cc21`, the zone of inhibition at 50 µg/mL with Xanthomonas axonopodis amounted to 14.2 mm; in the experiment with Xanthomonas oryzae it was 16.9 mm; with Ralstonia solanacearum it was 8.97 mm; in the experiment with Erwinia, 16 mm; in the experiment on Bacillus subtilis it was 19 mm. Further, the inhibition of growth at 200 µg/mL was 27% with Fusarium graminearum, 5% with Rhizoctonia solani and 41% in the experiment on Cytospora mali.

As to `CCn1cc(C(=O)O)c(=O)c2cc(F)c(N3CCN(C(=O)/C=C/c4ccc(OC)cc4)CC3)cc21`, the zone of inhibition at 50 µg/mL in the experiment on Xanthomonas axonopodis stood at 6.83 mm; in the experiment on Xanthomonas oryzae it was 5.35 mm; in the experiment with Ralstonia solanacearum, 0 mm; in the experiment with Erwinia it was 8.02 mm; with Bacillus subtilis, 8.91 mm. For the same compound, the inhibition of growth at 200 µg/mL in the experiment with Fusarium graminearum worked out at 1%; in the experiment with Rhizoctonia solani, 94%; in the experiment on Cytospora mali, 5%.

Take `CCn1cc(C(=O)O)c(=O)c2cc(F)c(N3CCN(C(=O)c4oc5ccccc5c4C)CC3)cc21`: the zone of inhibition at 50 µg/mL in the experiment with Xanthomonas axonopodis stood at 5.24 mm; with Xanthomonas oryzae, 5.44 mm; in the experiment with Ralstonia solanacearum, 3.56 mm; with Erwinia, 5.94 mm; with Bacillus subtilis, 6.99 mm. The inhibition of growth at 200 µg/mL was 45% with Fusarium graminearum, 65% in the experiment on Rhizoctonia solani and 33% in the experiment with Cytospora mali.

As to `CCn1cc(C(=O)O)c(=O)c2cc(F)c(N3CCN(C(=O)c4ccccc4O)CC3)cc21`, the zone of inhibition at 50 µg/mL with Xanthomonas axonopodis was 14.4 mm; with Xanthomonas oryzae, 16.7 mm; in the experiment with Ralstonia solanacearum it was 2.06 mm; with Erwinia, 16.5 mm; in the experiment with Bacillus subtilis, 22.7 mm. The inhibition of growth at 200 µg/mL turned out to be 15% with Fusarium graminearum, 0% in the experiment with Rhizoctonia solani and 17% in the experiment on Cytospora mali.

Regarding `CCn1cc(C(=O)O)c(=O)c2cc(F)c(N3CCN(C(=O)COc4ccc(F)cc4)CC3)cc21`, the zone of inhibition at 50 µg/mL came to 11.1 mm in the experiment with Xanthomonas axonopodis; 11 mm in the experiment with Xanthomonas oryzae; 3.31 mm with Ralstonia solanacearum; 13.3 mm in the experiment on Erwinia; 13.9 mm with Bacillus subtilis. The values for the inhibition of growth at 200 µg/mL with Fusarium graminearum, in the experiment on Rhizoctonia solani and in the experiment on Cytospora mali were 15%, 52% and 12%, respectively.

On to `CCn1cc(C(=O)O)c(=O)c2cc(F)c(N3CCN(C(=O)COc4ccc(OC)cc4)CC3)cc21`, for which the zone of inhibition at 50 µg/mL in the experiment on Xanthomonas axonopodis amounted to 12.5 mm; in the experiment with Xanthomonas oryzae it was 14.5 mm; in the experiment with Ralstonia solanacearum, 6.31 mm; in the experiment on Erwinia it was 15.2 mm; in the experiment on Bacillus subtilis, 17.6 mm. For the same compound, the values for the inhibition of growth at 200 µg/mL in the experiment with Fusarium graminearum, in the experiment on Rhizoctonia solani and in the experiment on Cytospora mali were 17%, 60% and 10%, respectively.

As for `CCn1cc(C(=O)O)c(=O)c2cc(F)c(N3CCN(C(=O)/C=C/c4ccc(Cl)cc4Cl)CC3)cc21`, the zone of inhibition at 50 µg/mL with Xanthomonas axonopodis is 5.91 mm; in the experiment on Xanthomonas oryzae it was 4.44 mm; in the experiment on Ralstonia solanacearum, 0 mm; with Erwinia, 2.92 mm; with Bacillus subtilis, 2.08 mm. For the same compound, the inhibition of growth at 200 µg/mL with Fusarium graminearum came out at 2%; with Rhizoctonia solani it was 0%; with Cytospora mali, 6%.

Regarding `CCn1cc(C(=O)O)c(=O)c2cc(F)c(N3CCNCC3)cc21` [NORFLOXACIN], the zone of inhibition at 50 µg/mL in the experiment with Xanthomonas axonopodis is 17.7 mm; with Xanthomonas oryzae it was 22.2 mm; in the experiment with Ralstonia solanacearum, 19.3 mm; in the experiment with Erwinia, 21.5 mm; in the experiment on Bacillus subtilis, 30.5 mm. Further, the results for the inhibition of growth at 200 µg/mL in the experiment with Fusarium graminearum, in the experiment on Rhizoctonia solani and with Cytospora mali were 18%, 0% and 27%, respectively.

`CCn1cc(C(=O)O)c(=O)c2cc(F)c(N3CCN(C(=O)COc4ccc(C(C)(C)C)cc4)CC3)cc21`: the zone of inhibition at 50 µg/mL with Xanthomonas axonopodis turned out to be 6.41 mm; with Xanthomonas oryzae it was 5.81 mm; in the experiment on Ralstonia solanacearum, 10.9 mm; with Erwinia it was 8.52 mm; in the experiment on Bacillus subtilis, 10.8 mm. Moreover, the inhibition of growth at 200 µg/mL was determined as 28% with Fusarium graminearum, 53% with Rhizoctonia solani and 14% with Cytospora mali.

Regarding `CCn1cc(C(=O)O)c(=O)c2cc(F)c(N3CCN(C(=O)/C=C/c4ccc(C)o4)CC3)cc21`, the zone of inhibition at 50 µg/mL was 10.2 mm with Xanthomonas axonopodis; 18.1 mm with Xanthomonas oryzae; 6.97 mm in the experiment on Ralstonia solanacearum; 11.2 mm in the experiment with Erwinia; 17 mm with Bacillus subtilis. Besides, the inhibition of growth at 200 µg/mL with Fusarium graminearum was found to be 25%; in the experiment on Rhizoctonia solani, 83%; in the experiment on Cytospora mali it was 25%.

`CCn1cc(C(=O)O)c(=O)c2cc(F)c(N3CCN(C(=O)COc4ccc(Cl)cc4Cl)CC3)cc21`: the zone of inhibition at 50 µg/mL in the experiment on Xanthomonas axonopodis is 8.16 mm; in the experiment with Xanthomonas oryzae, 10 mm; in the experiment with Ralstonia solanacearum it was 0.5 mm; in the experiment with Erwinia, 8.52 mm; in the experiment with Bacillus subtilis, 9.91 mm. The figures for the inhibition of growth at 200 µg/mL in the experiment on Fusarium graminearum, in the experiment on Rhizoctonia solani and in the experiment on Cytospora mali were 5%, 72% and 17%, respectively.

With `CCn1cc(C(=O)O)c(=O)c2cc(F)c(N3CCN(C(=O)COc4ccccc4Cl)CC3)cc21`, the zone of inhibition at 50 µg/mL with Xanthomonas axonopodis was 10.4 mm; with Xanthomonas oryzae it was 17.2 mm; in the experiment with Ralstonia solanacearum, 4.67 mm; in the experiment on Erwinia it was 11.8 mm; in the experiment on Bacillus subtilis, 14.2 mm. Moreover, the inhibition of growth at 200 µg/mL in the experiment on Fusarium graminearum was determined as 10%; with Rhizoctonia solani, 3%; in the experiment on Cytospora mali, 12%.

As for `CCn1cc(C(=O)O)c(=O)c2cc(F)c(N3CCN(C(=O)c4cc5ccccc5o4)CC3)cc21`, the zone of inhibition at 50 µg/mL stood at 8.66 mm with Xanthomonas axonopodis; 8.35 mm in the experiment on Xanthomonas oryzae; 8.56 mm in the experiment on Ralstonia solanacearum; 11 mm with Erwinia; 11.2 mm in the experiment with Bacillus subtilis. The inhibition of growth at 200 µg/mL came to 7% with Fusarium graminearum, 17% in the experiment on Rhizoctonia solani and 9% in the experiment with Cytospora mali.

Regarding `CCn1cc(C(=O)O)c(=O)c2cc(F)c(N3CCN(C(=O)Cc4cccc5ccccc45)CC3)cc21`, the zone of inhibition at 50 µg/mL with Xanthomonas axonopodis amounted to 9.99 mm; with Xanthomonas oryzae, 9.35 mm; with Ralstonia solanacearum, 0 mm; in the experiment on Erwinia, 10.4 mm; with Bacillus subtilis, 13.2 mm. Further, the inhibition of growth at 200 µg/mL in the experiment with Fusarium graminearum was found to be 12%; in the experiment with Rhizoctonia solani it was 5%; in the experiment with Cytospora mali it was 0%.
